Holding throughout (type): functional
Assay [1] concerns Escherichia coli. As to the kind of experiment: Antibacterial activity against Escherichia coli K-12 was determined. An outline of the steps: (§1)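 Agar dilution MIC on Mueller–Hinton agar for reference strains of other species. Compounds were dissolved in DMSO and serially diluted two-fold. Strains were stored at -80 °C before testing. MIC was taken as the minimum concentration completely inhibiting growth.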

Assay [2] has as its system Helicobacter pylori. As to the kind of experiment: Antibacterial activity against Helicobacter pylori ATCC 43504 was determined. A digest of the protocol:
(§2)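 Agar dilution MIC on Columbia agar with 7% defibrinated sheep blood. Compounds were dissolved in DMSO and serially diluted two-fold. Inoculum was grown 24 h at 37 °C in Brucella broth with 5% fetal bovine serum under microaerophilic gas (5% O2, 10% CO2, 85% N2) and adjusted to about 10^8 CFU/mL, then streaked onto ~2 cm squares. Plates were incubated microaerophilically for 3 days at 37 °C. MIC was the lowest concentration giving complete growth inhibition.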

The subject of assay [3] is Staphylococcus aureus. As to the kind of experiment: Antibacterial activity against Staphylococcus aureus 209P JC was determined. A digest of the protocol:
as §1

Assay [4] has as its system Enterococcus faecalis. As to the kind of experiment: Antibacterial activity against Enterococcus faecalis was determined. An outline of the steps: as §1
The test system of assay [5] is Helicobacter pylori. As to the kind of experiment: Antibacterial activity against Helicobacter pylori HP0019 was determined. An outline of the steps:
as §2

Assay [6] deals with Helicobacter pylori. As to the kind of experiment: Antibacterial activity against Helicobacter pylori HP003 was determined. A digest of the protocol: as §2
The test system of assay [7] is Helicobacter pylori. As to the kind of experiment: Antibacterial activity against Helicobacter pylori HP004 was determined. A digest of the protocol:
(§3)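 Agar dilution MIC on Columbia agar with 7% defibrinated sheep blood. Compounds dissolved in DMSO and serially diluted twofold. Inoculum was H. pylori grown 24 h at 37 °C in Brucella broth with 5% fetal bovine serum under microaerophilic gas (5% O2, 10% CO2, 85% N2), adjusted to about 10^8 CFU/mL and streaked by loop. Plates were incubated microaerophilically for 3 days at 37 °C. MIC taken as the lowest concentration giving complete growth inhibition.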

The subject of assay [8] is Helicobacter pylori. As to the kind of experiment: Antibacterial activity against Helicobacter pylori HP007 was determined. A digest of the protocol: as §2
In assay [9] the test system is Helicobacter pylori. As to the kind of experiment: Antibacterial activity against Helicobacter pylori HP008 was determined. An outline of the steps: as §2
Assay [10] relates to Helicobacter pylori. As to the kind of experiment: Antibacterial activity against Helicobacter pylori HP020 was determined. An outline of the steps:
as §3

Assay [11] has as its system Helicobacter pylori. As to the kind of experiment: Antibacterial activity against Helicobacter pylori HP021 was determined. A digest of the protocol:
as §2

Assay [12] relates to Helicobacter pylori. As to the kind of experiment: Antibacterial activity against Helicobacter pylori HP022 was determined. A digest of the protocol: as §2
Assay [13] concerns Helicobacter pylori. As to the kind of experiment: Antibacterial activity against Helicobacter pylori HP001 was determined. An outline of the steps: as §2
Assay [14] relates to Helicobacter pylori. As to the kind of experiment: Antibacterial activity against Helicobacter pylori HP0016 was determined. A digest of the protocol:
as §2

For assay [15], the system named is Helicobacter pylori. As to the kind of experiment: Antibacterial activity against Helicobacter pylori HP0017 was determined. An outline of the steps: as §2
Assay [16] has as its system Helicobacter pylori. As to the kind of experiment: Antibacterial activity against Helicobacter pylori HP0018 was determined. A digest of the protocol: as §3
The subject of assay [17] is Klebsiella pneumoniae. As to the kind of experiment: Antibacterial activity against Klebsiella pneumoniae was determined. A digest of the protocol:
as §1

The test system of assay [18] is Morganella morganii. As to the kind of experiment: Antibacterial activity against Morganella morganii was determined. An outline of the steps: as §1
In assay [19] the test system is Staphylococcus epidermidis. As to the kind of experiment: Antibacterial activity against Staphylococcus epidermidis was determined. A digest of the protocol: as §1

Molecules are shown by their SMILES. Converted amounts (≈) assume the structure as drawn.

One may read the MIC as the lowest concentration found to suppress growth. High values mean a need for much substance, low ones inhibition by little substance. Regarding `Cl.N=C(N)NCc1ccc(C(=O)Oc2ccccc2)cc1`, the minimal inhibitory concentration (MIC) is greater than 64 µg/mL in [1], 16 µg/mL in assay [2] and greater than 64 µg/mL in assay [3].
As to `Cl.N=C(N)NCc1ccc(C(=O)O)cc1`, the MIC in [1], in assay [2] and in [3] was greater than 64 µg/mL each time.
As for `Cl.N=C(N)NCc1ccc(C(=O)Nc2ccccc2)cc1`, the minimum inhibitory concentration (MIC) in assay [1], in assay [2] and in [3] was greater than 64 µg/mL each time.
Regarding `Cc1ccc(COC(=O)c2ccc(-c3ccc(OC(=O)c4ccc(CN=C(N)N)cc4)cc3)cc2)cc1.Cl`, the minimal inhibitory concentration (MIC) in [1] was greater than 64 µg/mL; in [4], greater than 64 µg/mL; in [5], 1.6 µg/mL; in assay [6], 0.8 µg/mL; in assay [7], 0.8 µg/mL; in assay [8] it was 0.8 µg/mL. Also, the MIC in [9] amounted to 0.8 µg/mL; in [10], 0.8 µg/mL; in assay [11], 0.8 µg/mL; in [12], 0.8 µg/mL; in assay [2], 0.8 µg/mL; in assay [13], 0.4 µg/mL. Further, the MIC is 0.8 µg/mL in [14]; 1.6 µg/mL in [15]; 0.4 µg/mL in assay [16]; greater than 64 µg/mL in [17]; greater than 64 µg/mL in assay [18]; greater than 64 µg/mL in assay [19]. The compound also returned a minimum inhibitory concentration (MIC) in assay [3] greater than 64 µg/mL.
For the compound `Cc1ccc(CO)cc1`, the minimal inhibitory concentration (MIC) in [1], in assay [2] and in [3] was greater than 64 µg/mL each time.
`Cc1ccc(COC(=O)c2ccc(-c3ccc(O)cc3)cc2)cc1`: the MIC in assay [1] is greater than 64 µg/mL; in [2] it was 8 µg/mL (≈ 25.1 µM); in assay [3], greater than 64 µg/mL.
With `O=C(O)c1ccc(-c2ccc(O)cc2)cc1`, the minimal inhibitory concentration (MIC) in assay [1], in assay [2] and in assay [3] was greater than 64 µg/mL in each case.
`COC(=O)c1ccc(-c2ccc(O)cc2)cc1`: the MIC in assay [1], in [2] and in assay [3] was greater than 64 µg/mL throughout.
With `NCc1ccc(C(=O)O)cc1` [AMINOMETHYLBENZOIC ACID], the minimal inhibitory concentration (MIC) in assay [1], in assay [2] and in assay [3] was greater than 64 µg/mL in each case.
Regarding `CC1(C)S[C@@H]2[C@H](NC(=O)[C@H](N)c3ccc(O)cc3)C(=O)N2[C@H]1C(=O)O` [AMOXICILLIN], the minimum inhibitory concentration (MIC) amounted to 1.6 µg/mL (≈ 4.38 µM) in [1]; 0.78 µg/mL (≈ 2.13 µM) in assay [4]; 0.05 µg/mL (≈ 0.137 µM) in assay [5]; 0.05 µg/mL (≈ 0.137 µM) in assay [6]; 0.05 µg/mL (≈ 0.137 µM) in assay [7]; 0.05 µg/mL (≈ 0.137 µM) in assay [8]. For the same compound, the MIC in assay [9] amounted to 0.05 µg/mL (≈ 0.137 µM); in assay [10], 0.05 µg/mL (≈ 0.137 µM); in assay [11] it was 0.025 µg/mL (≈ 0.0684 µM); in assay [12] it was 0.025 µg/mL (≈ 0.0684 µM); in [2] it was 0.05 µg/mL (≈ 0.137 µM); in assay [13] it was 0.025 µg/mL (≈ 0.0684 µM). Further, the minimum inhibitory concentration (MIC) in assay [14] was 0.05 µg/mL (≈ 0.137 µM); in assay [15], 0.025 µg/mL (≈ 0.0684 µM); in assay [16] it was 0.05 µg/mL (≈ 0.137 µM); in [17], 50 µg/mL (≈ 137 µM); in [18], greater than 100 µg/mL; in assay [19], 0.78 µg/mL (≈ 2.13 µM). In [3], this compound showed an MIC of 0.2 µg/mL (≈ 0.547 µM).
For `Cc1ncc([N+](=O)[O-])n1CCO` [METRONIDAZOLE], the minimal inhibitory concentration (MIC) in assay [1] was greater than 100 µg/mL; in assay [4] it was greater than 100 µg/mL; in assay [5], 32 µg/mL (≈ 187 µM); in assay [6], 2 µg/mL (≈ 11.7 µM); in assay [7], 8 µg/mL (≈ 46.7 µM); in [8] it was 16 µg/mL (≈ 93.5 µM). Further, the MIC in assay [9] was 32 µg/mL (≈ 187 µM); in assay [10], 128 µg/mL (≈ 748 µM); in assay [11] it was 32 µg/mL (≈ 187 µM); in assay [12], 16 µg/mL (≈ 93.5 µM); in assay [2], 64 µg/mL (≈ 374 µM); in assay [13] it was 4 µg/mL (≈ 23.4 µM). Also, the minimum inhibitory concentration (MIC) in assay [14] is 32 µg/mL (≈ 187 µM); in assay [15] it was 64 µg/mL (≈ 374 µM); in assay [16] it was 8 µg/mL (≈ 46.7 µM); in assay [17], greater than 100 µg/mL; in assay [18], greater than 100 µg/mL; in [19], greater than 100 µg/mL. Besides, in [3], the MIC was greater than 100 µg/mL.

For the origin of these results see ChEMBL document CHEMBL1136156, “A specific anti-Helicobacter pylori agent NE2001: synthesis and its effect on the growth of H. pylori” (2003).
